Measurements from ChEMBL document CHEMBL1136924 (J Med Chem, 2009).
Activity calls are given as the source filed them.

Key:
[1] = molecular target: T1, 5-hydroxytryptamine receptor 3A (Cavia porcellus) (UniProt O70212); assay: Agonist activity at 5HT3 receptor in voltage-stimulated guinea pig left atrium assessed as positive inotropic potency; format: functional, tissue-based; details: Cardiac atrium
T1 sequence (whole entry): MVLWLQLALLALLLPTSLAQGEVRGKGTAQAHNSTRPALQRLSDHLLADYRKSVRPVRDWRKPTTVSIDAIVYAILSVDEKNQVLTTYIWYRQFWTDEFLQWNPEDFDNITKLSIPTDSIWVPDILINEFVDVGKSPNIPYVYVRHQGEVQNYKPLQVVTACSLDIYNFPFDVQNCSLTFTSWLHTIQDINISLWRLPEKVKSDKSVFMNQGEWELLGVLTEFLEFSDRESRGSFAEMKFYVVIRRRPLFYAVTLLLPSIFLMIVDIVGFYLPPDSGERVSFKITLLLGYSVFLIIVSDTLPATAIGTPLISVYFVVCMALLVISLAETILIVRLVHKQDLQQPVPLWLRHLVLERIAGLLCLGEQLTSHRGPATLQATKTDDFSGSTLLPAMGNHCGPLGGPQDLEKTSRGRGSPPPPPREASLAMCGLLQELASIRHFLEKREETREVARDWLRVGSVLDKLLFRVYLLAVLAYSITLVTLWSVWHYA
Method in brief: (§1)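 Isolated guinea pig atria in PSS (Tyrode) with ketanserin 1 µM, 95% O2-5% CO2, pH 7.4, 35 °C. Right atrium beating spontaneously (rate); left atrium paced 1 Hz, 0.6-0.8 ms pulses near 50% threshold (force). Isometric recording after 45-60 min stabilization.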

[2] = molecular target: T1, 5-hydroxytryptamine receptor 3A (Cavia porcellus); assay: Agonist activity at 5HT3 receptor in spontaneously beating guinea pig right atrium assessed as positive chronotropic potency; format: functional, tissue-based; details: Cardiac atrium; method in brief: as §1
[3] = molecular target: T1, 5-hydroxytryptamine receptor 3A (Cavia porcellus); details: Thoracic aorta
[4] = test system: Rattus norvegicus; assay: Antagonist activity at 5HT3 receptor in urethane-anesthetized Sprague-Dawley rat assessed as prevention of 1-phenylbiguanide-induced bradycardia at 1 ug/kg, iv administered 5 mins before 1-phenylbiguanide challenge measured after 5 mins post-treatment by von Bezold-Jarisch reflex test; format: functional; design: scale not given: the % may be the effect or the level left
[5] = test system: Rattus norvegicus; assay: Antagonist activity at 5HT3 receptor in urethane-anesthetized Sprague-Dawley rat assessed as effect on 1-phenylbiguanide-induced bradycardia at 36 ug/kg, iv administered 5 mins before 1-phenylbiguanide challenge measured after 5 to 30 mins post-treatment by von Bezold-Jarisch reflex test; format: functional, organism-based
[6] = molecular target: T2, 5-hydroxytryptamine receptor 3A (Rattus norvegicus, UniProt P35563); assay: Displacement of [3H]LY278584 from 5HT3 receptor in rat cortical homogenate
T2 sequence (P35563 whole entry): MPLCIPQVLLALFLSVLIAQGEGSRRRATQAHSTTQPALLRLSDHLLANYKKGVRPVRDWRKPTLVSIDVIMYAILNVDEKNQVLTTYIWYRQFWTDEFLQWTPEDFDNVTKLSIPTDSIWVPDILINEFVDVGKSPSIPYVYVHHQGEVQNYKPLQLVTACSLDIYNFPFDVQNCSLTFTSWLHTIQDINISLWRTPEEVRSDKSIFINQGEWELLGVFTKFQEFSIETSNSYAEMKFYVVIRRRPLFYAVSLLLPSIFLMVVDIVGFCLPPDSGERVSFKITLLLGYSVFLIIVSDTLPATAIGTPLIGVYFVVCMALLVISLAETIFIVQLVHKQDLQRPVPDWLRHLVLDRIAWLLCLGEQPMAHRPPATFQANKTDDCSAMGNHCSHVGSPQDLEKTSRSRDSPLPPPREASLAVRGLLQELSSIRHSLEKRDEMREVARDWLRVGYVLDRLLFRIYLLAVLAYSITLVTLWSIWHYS

[7] = molecular target: T1, 5-hydroxytryptamine receptor 3A (Cavia porcellus); assay: Agonist activity at 5HT3 receptor in voltage-stimulated guinea pig left atrium assessed as positive inotropic potency at 100 uM; format: functional, tissue-based; details: Cardiac atrium
Method in brief: (§2)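 Guinea pig left and right atria were hung in a 15 mL bath of PSS (pH 7.4, 95% O2-5% CO2, 35 °C) with ketanserin 1 µM. The right atrium beat spontaneously; the left was paced at 1 Hz. Cumulative doses (0.1-100 µM; DMSO ≤0.3%) were added after 45-60 min stabilization. Rate or isometric force was recorded. EC50 came from Probit analysis, n≥4. Intrinsic activity was taken relative to 5-HT.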

[8] = molecular target: T1, 5-hydroxytryptamine receptor 3A (Cavia porcellus); assay: Agonist activity at 5HT3 receptor in spontaneously beating guinea pig right atrium assessed as positive chronotropic potency at 100 uM; format: functional, tissue-based; details: Cardiac atrium; method in brief: as §2
[9] = molecular target: T1, 5-hydroxytryptamine receptor 3A (Cavia porcellus); assay: Agonist activity at 5HT3 receptor in guinea pig thoracic aorta assessed as positive contractility potency at 100 uM; format: functional, tissue-based
Method in brief: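 Guinea pig aortic helicoidal strips in PSS at 35 °C, aerated, under 1 g resting force, washed every 20 min for 1 h. Compounds added cumulatively 0.1-100 µM (DMSO vehicle); isometric contraction recorded.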

[10] = molecular target: T3, 5-hydroxytryptamine receptor 3A (Cavia porcellus, UniProt O70212); assay: Antagonist activity at 5HT3 receptor in spontaneously beating guinea pig right atrium assessed as inhibition of serotonin-induced maximum response by noncompetitive binding assay; format: tissue-based, Cardiac atrium
T3 sequence (O70212 whole entry): T1 sequence (whole entry)
Method in brief: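 Spontaneously beating guinea pig right atrium; 5-HT concentration-response curves (0.001-1.0 µM) before and after 30 min antagonist exposure at three concentrations. IC50 is inhibition of 50% of maximal 5-HT response, Probit analysis, n = 4-6.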

[11] = test system: Rattus norvegicus; assay: Agonist activity at 5HT3 receptor in iv dosed urethane-anesthetized Sprague-Dawley rat assessed as induction of bradycardia measured after 5 to 30 mins post-treatment by von Bezold-Jarisch reflex test; format: functional
[12] = molecular target: T3, 5-hydroxytryptamine receptor 3A; assay: Antagonist activity at 5HT3 receptor in spontaneously beating guinea pig right atrium assessed as inhibition of serotonin-induced maximum response by competitive binding assay; design: species or system Cardiac atrium; details: read-out: pA2 (converted)

NCCc1c[nH]c2ccc(O)cc12
pD2 [1]: 6.85
pD2 [2]: 5.78
pD2 [3]: 4.19

COc1cc(N)c(Cl)cc1C(=O)NC1CN2CCC1CC2 (stereo not given) [ZACOPRIDE]
Activity [4]: 100%

O=C(O)CN1CCN(c2nc3cc(F)ccc3n3cccc23)CC1
Activity [5]: inactive
Ki [6]: 11.7 nM
pD2 [7]: inactive
pD2 [8]: inactive
pD2 [9]: inactive
IC50 [10]: 1910 nM
ED50 [11]: 0.036 mg/kg

CN1[C@@H]2CC[C@H]1C[C@@H](OC(=O)c1c[nH]c3ccccc13)C2 [TROPISETRON]
pD2 [7]: inactive
pD2 [8]: inactive
pD2 [9]: inactive
Kb [12]: 30.2 nM
